Assay results reported in ChEMBL document CHEMBL5104224, “Alkyltriphenylphosphonium turns naphthoquinoneimidazoles into potent membrane depolarizers against mycobacteria” (RSC Med Chem, 2022).

Experiments:
[1] = Aqueous solubility of compound at pH 7.4 measured after 24 hrs; assay type: physicochemical; settings: buffer
Procedure, shortened: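 Stock in DMSO diluted to 100 μM in Universal buffer pH 7.4 with 1% DMSO. Agitated on filter plates for 24 h at 25°C, then filtered and the filtrate diluted with acetonitrile. Concentration read by UV absorbance against calibration curves made in buffer/acetonitrile 80:20. At least 3 occasions, using different stocks.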

[2] = Selectivity index, ratio of IC50 for cytotoxicity against African green monkey Vero E6 cells to MIC50 for antimycobacterial activity against Mycobacterium bovis BCG ATCC 35734; assay type: toxicity, cell-based, Vero C1008; settings: read-out: Selectivity Index
[3] = Selectivity index, ratio of IC50 for cytotoxicity against African green monkey Vero E6 cells to MIC50 for antimycobacterial activity against Mycobacterium tuberculosis H37Rv ATCC 27294; assay type: toxicity, cell-based, Vero C1008; settings: read-out: Selectivity Index
Procedure, shortened: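 SI is the ratio of a Vero E6 IC50 to an H37Rv MIC50. Vero E6 cells in DMEM + 10% heat-inactivated FBS, 1% penicillin; 30,000 cells/well, 24 h adherence, then compound for 48 h (0.5% DMSO), 37°C, 5% CO2. MTS read at 490 nm after 3 h; IC50 from sigmoidal viability fit, ≥3 determinations. MIC50 by broth dilution: 50% growth inhibition versus drug-free control.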

SMILES: CCCCCCCCn1c2c([n+](CCCC)c1C)C(=O)c1ccccc1C2=O.[Br-]
- solubility at 24 h [1]: 118 µM

SMILES: CCCCn1c2c([n+](C3CCC4(CCCCC4)CC3)c1C)C(=O)c1ccccc1C2=O.[Br-]
- solubility at 24 h [1]: 118 µM

SMILES: Cc1nc2c(n1CCCCCCCCCCC[P+](C1CCCCC1)(C1CCCCC1)C1CCCCC1)C(=O)c1ccccc1C2=O
- selectivity ratio [2]: 7

SMILES: Cc1nc2c(n1CCCCCCCCCCC[P+](c1ccccc1)(c1ccccc1)c1ccccc1)C(=O)c1ccccc1C2=O
- selectivity ratio [2]: 11
- selectivity ratio [3]: 5

SMILES: Cc1nc2c(n1CCCCCCCCC[P+](c1ccccc1)(c1ccccc1)c1ccccc1)C(=O)c1ccccc1C2=O
- selectivity ratio [2]: 21
- selectivity ratio [3]: 34
